Reference: ChEMBL document CHEMBL1152323, “Polyoxygenated methyl cyclohexanoids from a terrestrial ampelomyces fungus” (J Nat Prod, 2009)
≈ marks a conversion by molar mass, not a printed value. Calls of active or inactive are those of the source. The calls are words filed in the database; no cut-off is given here.

Tests used:
[1] = test system: Prunus dulcis; experiment: Inhibition of almond beta glucosidase at 10 uM
[2] = test system: Penicillium decumbens; experiment: Inhibition of Penicillium decumbens alpha-rhamnosidase at 10 mM
[3] = Inhibition of Saccharomyces cerevisiae alpha glucosidase
Outline: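 Baker's yeast α-glucosidase (0.2 U/mL solution) in 0.2 M phosphate buffer pH 6.8 was preincubated with compound at 37 °C for 30 min. 2.5 mM p-nitrophenyl α-D-glucopyranoside solution was then added and the mixture incubated 5 min at 37 °C. The reaction was stopped with 0.1 M Na₂CO₃ and A405 read before and after reaction. Percent inhibition was taken against a buffer-only control, with acarbose as positive control, giving IC50 in mM ± SD.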

[4] = test system: Staphylococcus aureus; experiment: Antimicrobial activity against Staphylococcus aureus by almar blue assay; assay type: functional
Outline: (§1)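 Microplate Alamar Blue broth assay: bacteria at 2 × 10⁵ cfu/mL in MHB with 8% Alamar Blue; serial 2-fold compound dilutions in DMSO added (2 µL to 78 µL culture); ceftazidime reference; incubated at 32 °C until growth controls turned pink; fluorescence ex 530/em 590 nm; % inhibition, triplicate averaged; MIC50 and MIC90 interpolated from concentration–inhibition curves.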

[5] = test system: Escherichia coli; experiment: Antimicrobial activity against Escherichia coli by almar blue assay; assay type: functional
Outline: as §1

[6] = test system: Pseudomonas aeruginosa; experiment: Antimicrobial activity against Pseudomonas aeruginosa by almar blue assay; assay type: functional
Outline: as §1

[7] = test system: Proteus vulgaris; experiment: Antimicrobial activity against Proteus vulgaris by almar blue assay; assay type: functional
Outline: as §1

SMILES | Activity [1] | Activity [2] | IC50 [3] | MIC50 [4] | MIC90 [4] | MIC50 [5] | MIC90 [5] | MIC50 [6] | MIC90 [6] | MIC50 [7] | MIC90 [7]
C[C@H]1C[C@H](O)[C@@H]2O[C@@H]2[C@H]1O (relative stereo) [AMPELOMIN B] | inactive | inactive | > 10 mM | – | – | – | – | – | – | – | –
C[C@H]1C[C@H](O)[C@@H](O)C[C@H]1O (relative stereo) [AMPELOMIN C] | inactive | inactive | 6.12 mM | – | – | – | – | – | – | – | –
C[C@H]1C[C@H](O)[C@H](O)C[C@H]1O (relative stereo) [AMPELOMIN D] | inactive | inactive | > 10 mM | – | – | – | – | – | – | – | –
C[C@H]1C[C@H](O)[C@H](O)C[C@@H]1O (relative stereo) [AMPELOMIN E] | inactive | inactive | 5.93 mM | – | – | – | – | – | – | – | –
C[C@H]1C[C@@H](O)[C@@H](O)C[C@@H]1O (relative stereo) [AMPELOMIN F] | inactive | inactive | > 10 mM | – | – | – | – | – | – | – | –
Cc1cccc(O)c1C(=O)O[C@H]1[C@H](O)[C@@H](O)[C@@H](C)C[C@@H]1O (relative stereo) [AMPELOMIN G] | inactive | inactive | 1.74 mM | – | – | – | – | – | – | – | –
C[C@H]1O[C@H](O[C@H]2[C@H](O)[C@@H](O)[C@@H](O[C@H]3[C@H](O)[C@@H](O)C(O)O[C@@H]3CO)O[C@@H]2CO)[C@H](O)[C@@H](O)[C@@H]1N[C@H]1C=C(CO)[C@@H](O)[C@H](O)[C@H]1O (stereo partly drawn) [ACARBOSE] | – | – | 0.03 mM | – | – | – | – | – | – | – | –
C[C@H]1C[C@@H](O)C=CC1=O [AMPELOMIN A] | inactive | inactive | 3.59 mM | 54.9 µM (≈ 6.93 µg/mL) | 234 µM (≈ 29.5 µg/mL) | 89.9 µM (≈ 11.3 µg/mL) | 265 µM (≈ 33.4 µg/mL) | 63.5 µM (≈ 8.01 µg/mL) | 1020 µM (≈ 128 µg/mL) | 51.6 µM (≈ 6.51 µg/mL) | 202 µM (≈ 25.5 µg/mL)
CC(C)(O/N=C(\C(=O)N[C@@H]1C(=O)N2C(C(=O)[O-])=C(C[n+]3ccccc3)CS[C@H]12)c1csc(N)n1)C(=O)O [CEFTAZIDIME] | – | – | – | 3.11 µM (≈ 1.7 µg/mL) | 14.7 µM (≈ 8.01 µg/mL) | 0.37 µM (≈ 0.202 µg/mL) | 0.46 µM (≈ 0.251 µg/mL) | 0.73 µM (≈ 0.399 µg/mL) | 3.94 µM (≈ 2.15 µg/mL) | 0.18 µM (≈ 0.0984 µg/mL) | 0.21 µM (≈ 0.115 µg/mL)
